Calls of active or inactive are those of the source. The rule behind the calls is not given here.
Key:
[1] = target: T1, Protein deacetylase HDAC6 (Mus musculus) (UniProt Q9Z2V5); test: Inhibition of HDAC6 in mouse SM1 cells assessed as effect on acetylated histone H3 level at 5 uM after 24 hrs by Western blot analysis; assay type: cell-based
T1 sequence (whole entry): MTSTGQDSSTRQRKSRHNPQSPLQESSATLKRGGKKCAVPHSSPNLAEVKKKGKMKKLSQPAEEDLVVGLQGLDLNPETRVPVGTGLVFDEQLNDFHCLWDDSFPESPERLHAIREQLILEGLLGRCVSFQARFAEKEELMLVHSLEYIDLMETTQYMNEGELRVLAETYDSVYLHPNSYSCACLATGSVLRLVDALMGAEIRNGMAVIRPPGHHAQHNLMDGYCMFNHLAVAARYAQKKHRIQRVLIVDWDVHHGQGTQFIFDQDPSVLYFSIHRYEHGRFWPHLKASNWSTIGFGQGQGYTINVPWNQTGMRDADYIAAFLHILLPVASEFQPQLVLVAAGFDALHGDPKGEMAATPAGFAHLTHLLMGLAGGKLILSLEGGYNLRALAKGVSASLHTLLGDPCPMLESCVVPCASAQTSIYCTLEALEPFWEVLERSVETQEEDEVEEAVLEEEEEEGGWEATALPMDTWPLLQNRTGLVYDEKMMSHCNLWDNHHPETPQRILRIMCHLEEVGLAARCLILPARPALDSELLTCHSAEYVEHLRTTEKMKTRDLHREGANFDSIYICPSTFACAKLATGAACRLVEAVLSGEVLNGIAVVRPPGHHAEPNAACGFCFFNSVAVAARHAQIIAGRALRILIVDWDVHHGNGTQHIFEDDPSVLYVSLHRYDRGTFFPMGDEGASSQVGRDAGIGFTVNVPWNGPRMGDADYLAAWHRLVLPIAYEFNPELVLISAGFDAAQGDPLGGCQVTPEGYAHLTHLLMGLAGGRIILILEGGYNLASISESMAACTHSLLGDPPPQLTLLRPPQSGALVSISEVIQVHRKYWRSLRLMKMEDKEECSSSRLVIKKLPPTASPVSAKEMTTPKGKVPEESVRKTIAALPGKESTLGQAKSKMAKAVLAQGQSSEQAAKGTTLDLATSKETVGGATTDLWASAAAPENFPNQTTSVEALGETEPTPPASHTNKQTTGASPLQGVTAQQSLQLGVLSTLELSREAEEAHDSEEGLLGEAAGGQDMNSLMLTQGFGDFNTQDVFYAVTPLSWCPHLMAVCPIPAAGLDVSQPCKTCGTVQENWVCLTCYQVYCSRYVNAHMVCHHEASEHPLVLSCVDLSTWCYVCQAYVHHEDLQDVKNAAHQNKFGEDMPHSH

T-24 = test: Induction of cell death in human T24 cells at 0.1 to 25 uM; assay type: cell-based; conditions: t-24, 25 µM
[2] = Induction of cell death in mouse SM1 cells at 0.1 to 25 uM; assay type: cell-based
[3] = target: T1, Protein deacetylase HDAC6 (Mus musculus); test: Inhibition of HDAC6 in mouse SM1 cells assessed as reduction in IL-6 stimulated PDL1 overexpression at 5 uM pretreated for 1 hr followed by IL-6 stimulation for overnight by western blot analysis; assay type: cell-based
In short: (§1)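 SM1 cells pretreated with 5 µM compound, then IL-6 overnight. Lysed in RIPA buffer with protease and phosphatase inhibitors, sonicated, protein quantified by BCA. Immunoblot for PD-L1 and STAT3 Y705 phosphorylation.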

[4] = target: T1, Protein deacetylase HDAC6 (Mus musculus); test: Inhibition of HDAC6 in mouse SM1 cells assessed as reduction in IL-6 stimulated STAT3 phosphorylation at Y705 residue at 5 uM pretreated for 1 hr followed by IL-6 stimulation for overnight by western blot analysis; assay type: cell-based; in short: as §1
[5] = Half life in mouse liver microsomes in presence of NADPH; assay type: ADME, Microsome
In short: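 Liver microsomal stability in mouse and human microsomes with NADPH; half-life in minutes.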

[6] = Half life in mouse hepatocytes; assay type: ADME, cell-based, Hepatocyte
In short: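 Half-life in minutes measured in mouse and human hepatocytes.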

[7] = target: Histone deacetylase (Mus musculus) (UniProt Q8VH37+Q9Z2V6+Q9Z2V5+O09106+Q8C2B3+P70288+O88895+Q91WA3+Q99N13+Q6NZM9+Q6P3E7); test: Inhibition of HDAC in mouse SM1 cells at 0.1 to 25 uM measured after 1 hr by HDAC-Glo 1/2 luminescent assay; assay type: cell-based
In short: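 Cells plated at 10,000 per well overnight, then after 24 h treated with compound for 1 h at 37 °C, 5% CO2. HDAC-Glo I/II developer mixed with substrate and added to wells; luminescence read every 2 min for 1 h 15 min.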

[8] = target: T1, Protein deacetylase HDAC6 (Mus musculus); test: Inhibition of HDAC6 in mouse SM1 cells assessed as reduction in IL-6 stimulated CD274 gene expression at 5 uM pretreated for 1 hr followed by IL-6 stimulation for overnight by qRT-PCR analysis; assay type: cell-based
In short: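 SM1 cells serum-starved overnight, pretreated 1 h with 5 µM compound, then given recombinant murine IL-6 at 30 ng/mL overnight. Total RNA extracted with Trizol; PD-L1 mRNA measured by qRT-PCR, normalized to GAPDH by the Pfaffl method, in arbitrary units.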

inhibition [1]: inactive
inhibition [3]: Active
inhibition [4]: Active
half-life [5]: 37 min
half-life [6]: 22 min
inhibition [7]: Active
inhibition [8]: Active
Structure (SMILES): O=C(NCCc1cc(C(=O)NO)no1)c1ccc(Cl)c(Cl)c1
Activity (T-24): Non-Toxic
Activity [2]: Non-Toxic

Reference: ChEMBL document CHEMBL4354804, “Discovery of a New Isoxazole-3-hydroxamate-Based Histone Deacetylase 6 Inhibitor SS-208 with Antitumor Activity in Syngeneic Melanoma Mouse Models” (J Med Chem, 2019)
